Experimental data as given in ChEMBL document CHEMBL1141088, “A new pyridazine series of GABAA alpha5 ligands” (J Med Chem, 2005).
pEC50, pKi: −log10 of the molar value.

Columns and labels:
[1] = Clearance of compound determined after iv administration at 1 mg/kg dose as a solution(1 mg/mL) in a PEG 300:H2O(3:1); assay type: ADME, organism-based; set-up: dose 1 mg/kg, route intravenous; conditions: rat, in vivo
In short: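 Single rat, cannulated, given 100 units heparin, recovered 48 h, fasted overnight. Dosed 1 mg/kg iv bolus (1 mL/kg) in PEG 300:water 3:1. Serial blood sampled to 6 h and plasma analysed by LC-MS/MS with diazepam internal standard. Cl in mL/min/kg from plasma, T1/2 in hours from 1–3 h data, Vdss in L/kg.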

[2] = target: T1, GABA-A receptor; alpha-3/beta-3/gamma-2 (Homo sapiens) (UniProt P18507+P28472+P34903); assay: Efficacy at GABAA alpha-3-beta-3-gamma-2 receptor expressed in mouse fibroblast L(tk-) cells measured at 300 nM derived from at least three plates/day screened over a minimum of 2 days; assay type: functional, cell-based
In short: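 FRET membrane-potential (VIPR) assay in L(tk-) cells with receptor expression induced 24 h by 1 µM dexamethasone. Dye-loaded 30 min in low-Cl- HEPES buffer pH 7.4: 4 µM CC2-DMPE, 1 µM DiSBAC2(3), 0.5 mM tartrazine. Basal read 8 s, compound at 300 nM, half-maximal GABA 22 s later, 1 Hz reads. Background-subtracted 460/580 nm ratio, normalized to DMCM as -100%.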

[3] = target: T2, GABA-A receptor; alpha-1/beta-3/gamma-2 (Homo sapiens, UniProt P14867+P18507+P28472); assay: Negative logarithm of effective concentration against GABA-A alpha-1-beta-3-gamma-2 receptor; assay type: protein-complex assay
T2 sequence (P14867 whole entry): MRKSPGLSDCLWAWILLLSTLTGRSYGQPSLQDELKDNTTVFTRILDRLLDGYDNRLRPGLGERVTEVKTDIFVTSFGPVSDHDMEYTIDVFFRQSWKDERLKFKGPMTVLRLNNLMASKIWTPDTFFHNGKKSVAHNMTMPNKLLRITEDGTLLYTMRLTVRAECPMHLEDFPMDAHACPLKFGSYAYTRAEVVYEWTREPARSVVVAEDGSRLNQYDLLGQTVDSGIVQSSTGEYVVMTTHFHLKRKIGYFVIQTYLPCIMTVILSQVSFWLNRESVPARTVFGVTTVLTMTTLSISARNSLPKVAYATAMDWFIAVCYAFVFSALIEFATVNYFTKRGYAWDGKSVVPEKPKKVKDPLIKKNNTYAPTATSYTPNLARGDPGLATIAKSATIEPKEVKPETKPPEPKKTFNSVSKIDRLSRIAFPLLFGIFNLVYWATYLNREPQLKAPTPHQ
T2 sequence (P18507 whole entry): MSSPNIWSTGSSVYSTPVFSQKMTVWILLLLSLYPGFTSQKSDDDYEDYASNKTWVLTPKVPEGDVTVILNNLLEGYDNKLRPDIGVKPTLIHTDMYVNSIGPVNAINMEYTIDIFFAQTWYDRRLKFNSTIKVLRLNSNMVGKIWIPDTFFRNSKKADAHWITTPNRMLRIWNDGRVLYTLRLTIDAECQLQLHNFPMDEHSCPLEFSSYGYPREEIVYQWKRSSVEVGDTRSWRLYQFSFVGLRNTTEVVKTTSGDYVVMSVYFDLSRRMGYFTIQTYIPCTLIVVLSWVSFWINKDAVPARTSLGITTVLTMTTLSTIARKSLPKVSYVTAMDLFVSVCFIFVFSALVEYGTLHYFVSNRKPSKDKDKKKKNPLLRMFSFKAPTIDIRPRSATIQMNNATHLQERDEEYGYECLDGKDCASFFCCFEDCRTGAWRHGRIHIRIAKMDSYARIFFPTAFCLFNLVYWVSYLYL
T2 sequence (P28472 whole entry): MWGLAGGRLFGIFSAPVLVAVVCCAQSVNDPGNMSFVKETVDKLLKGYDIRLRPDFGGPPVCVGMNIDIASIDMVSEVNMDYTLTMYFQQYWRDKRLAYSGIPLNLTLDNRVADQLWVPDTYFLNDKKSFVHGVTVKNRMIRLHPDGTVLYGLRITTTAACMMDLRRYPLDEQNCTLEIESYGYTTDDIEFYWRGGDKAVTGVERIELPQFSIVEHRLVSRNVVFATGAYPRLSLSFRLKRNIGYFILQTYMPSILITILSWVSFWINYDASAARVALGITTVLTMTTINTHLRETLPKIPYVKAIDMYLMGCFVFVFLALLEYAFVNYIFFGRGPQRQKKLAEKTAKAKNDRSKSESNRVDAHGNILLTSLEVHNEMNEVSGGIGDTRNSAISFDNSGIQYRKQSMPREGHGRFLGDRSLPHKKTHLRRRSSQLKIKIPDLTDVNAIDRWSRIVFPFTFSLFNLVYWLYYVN
In short: (§1)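 Whole-cell patch clamp of L(tk-) cells stably expressing human α1, α3 or α5 β3γ2s, perfused with bicarbonate saline pH 7.2, CsCl pipette solution pH 7.3. Drugs applied by double-barrelled pipette; GABA in 5 s pulses at 30 s intervals. Modulation measured against a GABA EC20 set for each cell; curves fitted to a Hill equation.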

[4] = target: T3, GABA-A receptor; alpha-5/beta-3/gamma-2 (Homo sapiens, UniProt P18507+P28472+P31644); assay: Displacement of [3H]-Ro- 15-1788 binding from human recombinant Gamma-aminobutyric acid A receptor alpha-5-beta-3-gamma-2 expressed in mouse fibroblast L(tk-) cells (30 min at 24 degrees C, pH 7.4); assay type: cell-based
T3 sequence (P18507 whole entry): T2 sequence (P18507 whole entry)
T3 sequence (P28472 whole entry): T2 sequence (P28472 whole entry)
T3 sequence (P31644 whole entry): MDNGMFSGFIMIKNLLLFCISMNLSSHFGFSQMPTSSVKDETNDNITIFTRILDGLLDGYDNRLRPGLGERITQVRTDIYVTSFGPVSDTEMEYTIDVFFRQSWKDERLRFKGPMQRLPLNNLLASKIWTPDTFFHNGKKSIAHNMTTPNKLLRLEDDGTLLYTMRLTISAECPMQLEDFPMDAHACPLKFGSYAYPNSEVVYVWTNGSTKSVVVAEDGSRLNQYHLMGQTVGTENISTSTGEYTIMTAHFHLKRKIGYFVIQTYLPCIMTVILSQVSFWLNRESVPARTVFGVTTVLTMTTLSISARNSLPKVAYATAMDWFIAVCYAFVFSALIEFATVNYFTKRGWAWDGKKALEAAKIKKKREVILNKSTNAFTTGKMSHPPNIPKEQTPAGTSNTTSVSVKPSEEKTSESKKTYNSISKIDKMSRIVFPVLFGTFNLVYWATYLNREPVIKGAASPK
In short: (§2)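 Membranes from L(tk-) cells stably expressing human α1, α3 or α5 β3γ2 in 50 mM Tris pH 7.4. [3H]Ro15-1788 at 1.8 nM final, 30 min at 24 °C. Nonspecific binding set with 10 µM flunitrazepam, total binding in 0.1% DMSO. Filtration, scintillation counting. Ki is mean ± SEM of ≥3 independent determinations.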

[5] = target: T2, GABA-A receptor; alpha-1/beta-3/gamma-2; assay: Displacement of [3H]-Ro- 15-1788 binding from human recombinant Gamma-aminobutyric acid A receptor alpha-1-beta-3-gamma-2 expressed in mouse fibroblast L(tk-) cells (30 min at 24 degrees C, pH 7.4); assay type: cell-based; in short: as §2
[6] = target: T1, GABA-A receptor; alpha-3/beta-3/gamma-2 (Homo sapiens); assay: Maximum inhibition of GABA EC20 response at GABA-A receptor alpha-3-beta-3-gamma-2,n=3; assay type: protein-complex assay; in short: as §1

clearance [1]: 36 mL/min/kg
Efficacy [2]: -4
pEC50 [3]: 8.53
pKi [4]: 8.28
pKi [5]: 8.15
Maximum inhibition [6]: -16%
SMILES: N#Cc1cccc(-c2cnnc(-c3ccccc3)c2)c1
